Test results as given in ChEMBL document CHEMBL3769372, “Specific Inhibitors of HIV Capsid Assembly Binding to the C-Terminal Domain of the Capsid Protein: Evaluation of 2-Arylquinazolines as Potential Antiviral Compounds” (J Med Chem, 2016).
Residues, ends and D or L forms follow the SMILES beside them.

Tests used:
[1] = system: Human immunodeficiency virus 1; assay: Antiviral activity against HIV1 NL4-3 infected in human TZM-bl cells assessed as inhibition of viral replication administered 6 hrs postinfection measured 48 hrs by luciferase reporter gene assay; type: functional, organism-based; settings: Human immunodeficiency virus 1, NL4-3, TZM-bl
Method in brief: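 TZM-bl cells infected with NL4-3 stock (from MT-4 co-culture) at MOI 1; at 6 h p.i. medium replaced with DMEM containing compound, refreshed at 30 h p.i.; supernatants collected at 52 h p.i. and titrated on fresh TZM-bl cells; infection read by luciferase at 48 h p.i.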

[2] = Cytotoxicity against human TZM-bl cells assessed as cell viability at 10 uM after 48 hrs by MTS assay relative to control; type: cell-based; settings: read-out: Activity
Method in brief: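 TZM-bl cells (DMEM, 10% FBS, 10 mM HEPES) incubated with compound at 37 °C, 5% CO2 for 48 h in parallel with the infectivity assay; viability by MTS read-out. Tested in triplicate at 10 µM final, with titration 0.625–20 µM; values normalized to DMSO-only treated cells.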

[3] = biological target: T1, Structural capsid protein (Human immunodeficiency virus 1, UniProt Q76129); assay: Binding affinity to recombinant N-terminal GST-tagged HIV1 NL4-3 capsid C-terminal domain (146 to 231 residues) incubated for 2 hrs by alphascreen assay
Method in brief: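 AlphaScreen competition: GST-fused CA (60 nM) on glutathione acceptor beads and biotinylated peptide (30 nM) on streptavidin donor beads, beads 10 µg/ml. Buffer was PBS, 0.05% Tween 20, 2 mM DTT. Compounds were titrated 0.2–200 µM and incubated 2 h at RT, with emission read at 520–620 nm. Inhibition was normalized to DMSO-only (max) and buffer (min) controls.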

[4] = biological target: T1, Structural capsid protein; assay: Binding affinity to HIV1 NL4-3 dimeric capsid C-terminal domain (146 to 231 residues) by isothermal titration calorimetry
Method in brief: (§1)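 VP-ITC at 25 °C in 30 mM MES pH 6.0 with 10% glycerol, 2 mM 2-mercaptoethanol and 2% DMSO; protein concentrations by HPLC amino acid analysis. Ligand concentration was estimated by UV spectra after centrifugation to remove precipitate. 9 µl aliquots of 31 µM ligand went into 3.9 µM CA dimer or 3.1 µM CA CTD dimer to saturation. Ligand-into-buffer heat was subtracted.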

[5] = Binding affinity to recombinant HIV1 NL4-3 capsid L211S mutant by isothermal titration calorimetry; design: species or system Human immunodeficiency virus 1
Method in brief: (§2)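 Point mutants made by PCR, expressed solubly in E. coli BL21(DE3)RIL, enriched by ammonium sulphate fractionation (20–50%), then MonoS cation exchange (pH 5.5) and Superdex75 gel filtration. Binding by ITC at 25 °C in 30 mM MES pH 6.0, 10% glycerol, 2 mM 2-mercaptoethanol, 2% DMSO. 320–350 µM peptide ligand was injected in 2 µl steps into 23–33 µM protein, with a buffer-only control.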

[6] = biological target: T1, Structural capsid protein; assay: Binding affinity to full length HIV1 NL4-3 capsid (1 to 231 residues) by isothermal titration calorimetry
Method in brief: (§3)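 ITC at 25 °C (Auto-iTC200) in 30 mM MES pH 6.0, 10% glycerol, 2 mM 2-mercaptoethanol, 2% DMSO. Protein and peptide concentrations were set by HPLC amino acid analysis. 320–350 µM peptide ligand was injected in 2 µl steps into 23–33 µM protein until saturated. A buffer-only injection control was run, and titrations were repeated in two buffers of differing ionization enthalpy.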

[7] = system: Human immunodeficiency virus 1; assay: Selectivity ratio of Kd for recombinant HIV1 NL4-3 capsid L211S mutant to Kd for full length HIV1 capsid (1 to 231 residues)
Method in brief: (§4)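 Ratio of ITC-derived KD for each mutant CA to KD for wild-type CA. Titrations were at 25 °C in 30 mM MES pH 6.0, 10% glycerol, 2 mM 2-mercaptoethanol, 2% DMSO. Peptide ligand (320–350 µM) was injected into 23–33 µM protein, with a buffer-only control.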

[8] = system: Human immunodeficiency virus 1; assay: Selectivity ratio of Kd for recombinant HIV1 NL4-3 capsid N183A mutant to Kd for full length HIV1 capsid (1 to 231 residues); method in brief: as §4
[9] = Binding affinity to recombinant HIV1 NL4-3 capsid N183A mutant by isothermal titration calorimetry; design: species or system Human immunodeficiency virus 1; method in brief: as §2
[10] = biological target: T1, Structural capsid protein; assay: Binding affinity to full length HIV1 NL4-3 dimeric capsid (1 to 231 residues) by isothermal titration calorimetry; method in brief: as §1
[11] = biological target: T1, Structural capsid protein; assay: Binding affinity to HIV1 NL4-3 capsid at 25 degC by isothermal titration calorimetry; method in brief: as §3
[12] = biological target: T1, Structural capsid protein; assay: Binding affinity to HIV1 NL4-3 capsid C-terminal domain (146 to 231 residues) by isothermal titration calorimetry; method in brief: as §3
[13] = Binding affinity to recombinant HIV1 NL4-3 capsid Y169A mutant by isothermal titration calorimetry; design: species or system Human immunodeficiency virus 1; method in brief: as §2
[14] = Binding affinity to recombinant HIV1 NL4-3 capsid L211A mutant by isothermal titration calorimetry; design: species or system Human immunodeficiency virus 1; method in brief: as §2
[15] = system: Human immunodeficiency virus 1; assay: Selectivity ratio of Kd for recombinant HIV1 NL4-3 capsid L211A mutant to Kd for full length HIV1 capsid (1 to 231 residues); method in brief: as §4
[16] = system: Human immunodeficiency virus 1; assay: Selectivity ratio of Kd for recombinant HIV1 NL4-3 capsid Y169A mutant to Kd for full length HIV1 capsid (1 to 231 residues); method in brief: as §4
[17] = Binding affinity to recombinant HIV1 NL4-3 capsid E187A mutant by isothermal titration calorimetry; design: species or system Human immunodeficiency virus 1; method in brief: as §2
[18] = system: Human immunodeficiency virus 1; assay: Selectivity ratio of Kd for recombinant HIV1 NL4-3 capsid E187A mutant to Kd for full length HIV1 capsid (1 to 231 residues); method in brief: as §4

T1 sequence (Q76129 whole entry, the tested form may be a part): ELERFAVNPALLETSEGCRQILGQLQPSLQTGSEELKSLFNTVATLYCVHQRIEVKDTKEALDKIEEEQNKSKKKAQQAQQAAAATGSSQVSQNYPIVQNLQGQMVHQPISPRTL

CCNC(=O)c1ccc(Nc2nc(-c3cccnc3)nc3ccccc23)cc1
IC50 [1]: > 10 µM | viability at 48 h, 10 µM [2]: 97% | IC50 [3]: > 100 µM

CCOC(=O)c1ccc(Nc2nc(-c3ccncc3)nc3ccccc23)cc1
Kd [4]: 0.038 µM | Kd [5]: 1.9 µM | Kd [6]: 0.14 µM | IC50 [1]: > 10 µM | viability at 48 h, 10 µM [2]: 96% | IC50 [3]: 8 µM | Selectivity ratio [7]: 14 | Selectivity ratio [8]: 7 | Kd [9]: 0.89 µM | Kd [10]: 0.14 µM

CC(=O)c1ccc(Nc2nc(-c3cccnc3)nc3ccccc23)cc1
IC50 [1]: 8 µM | viability at 48 h, 10 µM [2]: 93% | IC50 [3]: 14 µM

OC(c1ccc(Nc2nc(-c3cccnc3)nc3ccccc23)cc1)(C(F)(F)F)C(F)(F)F
viability at 48 h, 10 µM [2]: 46% | IC50 [3]: > 100 µM

CONC(=O)c1ccc(Nc2nc(-c3cccnc3)nc3ccccc23)cc1
IC50 [1]: > 10 µM | viability at 48 h, 10 µM [2]: 99% | IC50 [3]: 63 µM

O=C(O)c1ccc(-c2nc(-c3ccccc3)c(-c3ccccc3)[nH]2)cc1
Kd [11]: 85 µM

CC[C@H](C)[C@H](N)C(=O)N[C@H](C(=O)N[C@@H](Cc1ccccc1)C(=O)N[C@@H](CCC(=O)O)C(=O)N[C@@H](CC(=O)O)C(=O)N[C@@H](CC(C)C)C(=O)N[C@@H](CC(C)C)C(=O)N[C@@H](CC(=O)O)C(=O)N[C@@H](Cc1ccc(O)cc1)C(=O)N[C@@H](Cc1ccc(O)cc1)C(=O)NCC(=O)N1CCC[C@H]1C(N)=O)[C@@H](C)O (H-ITFEDLLDYYGP-NH2)
Kd [12]: 3 µM | Kd [13]: 13 µM | Kd [5]: 84 µM | Kd [6]: 4 µM | Kd [14]: 15 µM | Selectivity ratio [15]: 4 | Selectivity ratio [16]: 3 | Selectivity ratio [7]: 21 | Selectivity ratio [8]: 13 | Kd [17]: 5 µM | Kd [9]: 53 µM | Selectivity ratio [18]: 1

CC(=O)c1cccc(Nc2nc(-c3cccnc3)nc3ccccc23)c1
IC50 [1]: 8 µM | viability at 48 h, 10 µM [2]: 89% | IC50 [3]: 30 µM

CCOC(=O)c1ccc(Nc2nc(-c3cccnc3C)nc3ccccc23)cc1
IC50 [1]: > 10 µM | viability at 48 h, 10 µM [2]: 100% | IC50 [3]: 14 µM

CCOC(=O)c1ccccc1Nc1nc(-c2ccncc2)nc2ccccc12
IC50 [1]: > 10 µM | viability at 48 h, 10 µM [2]: 97% | IC50 [3]: 37 µM

N#Cc1ccc(Nc2nc(-c3ccncc3)nc3ccccc23)cc1
IC50 [1]: > 10 µM | viability at 48 h, 10 µM [2]: 96% | IC50 [3]: 4 µM

NC(=O)c1ccc(Nc2nc(-c3ccncc3)nc3ccccc23)cc1
IC50 [1]: > 10 µM | viability at 48 h, 10 µM [2]: 97% | IC50 [3]: > 100 µM

CCNS(=O)(=O)c1ccc(Nc2nc(-c3cccnc3)nc3ccccc23)cc1
IC50 [1]: > 10 µM | viability at 48 h, 10 µM [2]: 97% | IC50 [3]: > 100 µM

CON(C)C(=O)c1ccc(Nc2nc(-c3cccnc3)nc3ccccc23)cc1
IC50 [1]: > 10 µM | viability at 48 h, 10 µM [2]: 97% | IC50 [3]: 37 µM

NS(=O)(=O)c1ccc(Nc2nc(-c3cccnc3)nc3ccccc23)cc1
IC50 [1]: > 10 µM | viability at 48 h, 10 µM [2]: 98% | IC50 [3]: 80 µM

O=C(c1ccc(Nc2nc(-c3cccnc3)nc3ccccc23)cc1)C(F)(F)F
viability at 48 h, 10 µM [2]: 62% | IC50 [3]: > 100 µM

O=C(NCCO)c1ccc(Nc2nc(-c3cccnc3)nc3ccccc23)cc1
IC50 [1]: > 10 µM | viability at 48 h, 10 µM [2]: 100% | IC50 [3]: > 100 µM

CCOC(=O)c1ccc(Nc2nc(-c3cccnc3)nc3ccccc23)cc1
IC50 [1]: 4.7 µM | viability at 48 h, 10 µM [2]: 84% | IC50 [3]: 47 µM

CCOC(=O)c1cccc(Nc2nc(-c3ccncc3)nc3ccccc23)c1
IC50 [1]: 5.3 µM | viability at 48 h, 10 µM [2]: 96% | IC50 [3]: 21 µM

CCOC(=O)Cc1ccc(Nc2nc(-c3cccnc3)nc3ccccc23)cc1
IC50 [1]: > 10 µM | viability at 48 h, 10 µM [2]: 98% | IC50 [3]: > 100 µM

CC(O)c1ccc(Nc2nc(-c3cccnc3)nc3ccccc23)cc1 (stereo not drawn)
IC50 [1]: > 10 µM | viability at 48 h, 10 µM [2]: 98% | IC50 [3]: > 100 µM

CS(=O)(=O)c1ccc(Nc2nc(-c3ccncc3)nc3ccccc23)cc1
IC50 [1]: > 10 µM | viability at 48 h, 10 µM [2]: 97% | IC50 [3]: > 100 µM

CSc1ccc(Nc2nc(-c3ccncc3)nc3ccccc23)cc1
IC50 [1]: 10 µM | viability at 48 h, 10 µM [2]: 95%

CC(=O)c1ccc(Nc2nc(-c3ccncc3)nc3ccccc23)cc1
IC50 [1]: 4.6 µM | viability at 48 h, 10 µM [2]: 96% | IC50 [3]: 9 µM

OC(c1ccc(Nc2nc(-c3cccnc3)nc3ccccc23)cc1)C(F)(F)F (stereo not drawn)
IC50 [1]: 10 µM | viability at 48 h, 10 µM [2]: 87% | IC50 [3]: > 100 µM

O=C(NCCF)c1ccc(Nc2nc(-c3cccnc3)nc3ccccc23)cc1
IC50 [1]: > 10 µM | viability at 48 h, 10 µM [2]: 90% | IC50 [3]: 3 µM

C[S+]([O-])c1ccc(Nc2nc(-c3ccncc3)nc3ccccc23)cc1 (stereo not drawn)
IC50 [1]: > 10 µM | viability at 48 h, 10 µM [2]: 98% | IC50 [3]: > 100 µM

O=C(O)c1ccc(Nc2nc(-c3ccncc3)nc3ccccc23)cc1
IC50 [1]: > 10 µM | viability at 48 h, 10 µM [2]: 98% | IC50 [3]: > 100 µM

CCOC(=O)c1cccc(Nc2nc(-c3cccnc3)nc3ccccc23)c1
IC50 [1]: 5 µM | viability at 48 h, 10 µM [2]: 83% | IC50 [3]: 68 µM
